Test results as given in ChEMBL document CHEMBL1147419, “Inhibition of estrone sulfatase (ES) by alkyl and cycloalkyl ester derivatives of 4-[(aminosulfonyl)oxy] benzoic acid” (Bioorg Med Chem Lett, 2004).

What was measured:
[1] = Partition coefficient (logP); type: physicochemical; settings: octanol/water
[2] = pKa value was determined; type: physicochemical
Method in brief: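 The starting phenols' pKa was measured spectroscopically from the change in phenolic UV absorption under acidic (pH 2), pH 9 and basic (pH 11) conditions.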

[3] = target: T1, Steryl-sulfatase (Homo sapiens) (UniProt P08842); experiment: Inhibitory activity against estrone sulfatase at 20 uM (initial screening)
T1 sequence (whole entry): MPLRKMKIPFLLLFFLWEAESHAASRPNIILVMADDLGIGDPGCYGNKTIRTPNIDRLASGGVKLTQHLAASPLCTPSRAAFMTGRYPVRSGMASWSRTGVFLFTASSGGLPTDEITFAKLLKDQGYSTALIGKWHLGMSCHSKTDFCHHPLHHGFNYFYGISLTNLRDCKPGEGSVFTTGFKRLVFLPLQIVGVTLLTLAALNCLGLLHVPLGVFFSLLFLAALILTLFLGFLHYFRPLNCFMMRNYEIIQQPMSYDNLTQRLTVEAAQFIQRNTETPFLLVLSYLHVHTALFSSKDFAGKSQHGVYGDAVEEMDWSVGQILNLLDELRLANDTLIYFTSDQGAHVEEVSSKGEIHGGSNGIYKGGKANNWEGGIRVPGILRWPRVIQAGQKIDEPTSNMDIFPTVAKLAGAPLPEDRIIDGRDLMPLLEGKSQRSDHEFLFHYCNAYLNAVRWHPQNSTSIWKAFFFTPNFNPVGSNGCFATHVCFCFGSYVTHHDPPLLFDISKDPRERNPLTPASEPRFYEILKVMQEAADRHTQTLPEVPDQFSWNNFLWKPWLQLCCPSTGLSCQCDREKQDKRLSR
Method in brief: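 Placental microsomes, diluted to 115 µg/mL in 0.05 M Tris-HCl pH 7.2 and pre-warmed 5 min at 37 °C, incubated 20 min at 37 °C with ³H-estrone sulfate (20 µM/tube, 300,000 dpm). Inhibitors were added in ethanol, then dried under nitrogen. Toluene quench, then toluene-phase radioactivity counted by scintillation. Triplicates, uninhibited controls, boiled-microsome blanks.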

Steryl-sulfatase = target: T2, Steryl-sulfatase (Homo sapiens, UniProt P08842); experiment: Inhibition of estrone sulfatase
T2 sequence (P08842 whole entry): T1 sequence (whole entry)

[4] = target: T1, Steryl-sulfatase (Homo sapiens); settings: 0.25 uM

NS(=O)(=O)Oc1ccc(C(=O)OC2CCCCC2)cc1
logP [1]: 3.08
pKa [2]: 8.81
inhibition [3]: 84%
IC50 (Steryl-sulfatase): 1700 nM

C[C@]12CC[C@@H]3c4ccc(OS(N)(=O)=O)cc4CCC3[C@@H]1CCC2=O (single isomer, unassigned) [EMATE]
logP [1]: 3.8
pKa [2]: 8.37

CCCCOC(=O)c1ccc(OS(N)(=O)=O)cc1
logP [1]: 2.7

CCCOC(=O)c1ccc(OS(N)(=O)=O)cc1
logP [1]: 2.3

CCCCCCCCOC(=O)c1ccc(OS(N)(=O)=O)cc1
logP [1]: 4.29
pKa [2]: 8.09

CCCCCCCCCOC(=O)c1ccc(OS(N)(=O)=O)cc1
logP [1]: 4.68
pKa [2]: 8.39

CCOC(=O)c1ccc(OS(N)(=O)=O)cc1
logP [1]: 1.84

NS(=O)(=O)Oc1ccc(C(=O)OC2CCCCCCC2)cc1
logP [1]: 3.87
pKa [2]: 8.09
inhibition [3]: 82%
IC50 (Steryl-sulfatase): 170 nM

CCCCCCOC(=O)c1ccc(OS(N)(=O)=O)cc1
logP [1]: 3.49

NS(=O)(=O)Oc1ccc(C(=O)OC2CCCCCC2)cc1
logP [1]: 3.47
pKa [2]: 8.88
inhibition [3]: 87%
IC50 (Steryl-sulfatase): 500 nM

NS(=O)(=O)Oc1ccc2c3c(c(=O)oc2c1)CCCCC3 [IROSUSTAT]
logP [1]: 2.65
pKa [2]: 8.27
inhibition [4]: 56%

CCCCCCCOC(=O)c1ccc(OS(N)(=O)=O)cc1
logP [1]: 3.89

Cc1cc(=O)oc2cc(OS(N)(=O)=O)ccc12
logP [1]: 1.6
pKa [2]: 8
IC50 (Steryl-sulfatase): 13800 nM

CCCCCOC(=O)c1ccc(OS(N)(=O)=O)cc1
logP [1]: 3.1

NS(=O)(=O)Oc1ccc(C(=O)OC2CCCC2)cc1
logP [1]: 2.68
pKa [2]: 8.73
inhibition [3]: 62%
IC50 (Steryl-sulfatase): 9300 nM

COC(=O)c1ccc(OS(N)(=O)=O)cc1
logP [1]: 1.49

CCCCCCCCCCOC(=O)c1ccc(OS(N)(=O)=O)cc1
logP [1]: 5.08
pKa [2]: 8.09
